Experiment [1] has as its target NAD(P)H dehydrogenase [quinone] 1 (Homo sapiens) (UniProt P15559). Nature of the experiment: Evaluated for the kinetic parameter (Kcat) using recombinant DT-Diaphorase, value calculated from Lineweaver-Burke plot. The procedure, abridged:
(§1)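 Recombinant human DT-diaphorase (1.4 × 10^-9 M final) with NADH (0.3 mM final) and quinone substrate (1.3 × 10^-6 to 6.7 × 10^-5 M final; 4.0 mM DMSO stock) in 0.05 M Tris pH 7.4. Anaerobic Thunberg cuvettes, argon-purged 20 min, 30 °C. Initial rates from 336 nm absorbance over 10 min. Δε from absorbance before and after complete reduction. kcat and Km from Lineweaver–Burke plot.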

For experiment [2] the target is unchanged. As to the kind of experiment: Ratio Kcat/Km provides the apparent second-order rate constant of the enzymatic transformation of DT-Diaphorase. The procedure, abridged: as §1
Experiment [3] has the same target. Nature of the experiment: The ratio Kcat/Km provides the apparent second-order rate constant of the enzymatic transformation DT-Diaphorase. In outline: as §1

These results are taken from ChEMBL document CHEMBL1135883, “A comprehensive study of the active site residues of DT-diaphorase: rational design of benzimidazolediones as DT-diaphorase substrates” (J Med Chem, 2002).

Sequence of NAD(P)H dehydrogenase [quinone] 1 (Homo sapiens) (P15559 whole entry): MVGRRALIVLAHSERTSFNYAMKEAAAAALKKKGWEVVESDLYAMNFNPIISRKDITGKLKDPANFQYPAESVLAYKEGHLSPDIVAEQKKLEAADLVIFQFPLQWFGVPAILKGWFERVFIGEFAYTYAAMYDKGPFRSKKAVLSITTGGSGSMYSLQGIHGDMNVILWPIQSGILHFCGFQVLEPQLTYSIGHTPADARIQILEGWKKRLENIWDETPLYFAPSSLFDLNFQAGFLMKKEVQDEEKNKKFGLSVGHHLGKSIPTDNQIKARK

`COCC(=O)O[C@H]1CCn2c1nc1c2C(=O)C(C)=C(NC(C)=O)C1=O`: in experiment [1], the k cat was 1.74 s⁻¹. Besides, in experiment [2], the k cat/Km stood at 69000 M⁻¹ s⁻¹.

On to `O=C1c2nc3n(c2C(=O)c2c1nc1n2CCC1)CCC3`, for which the k cat in experiment [1] was 3.81 s⁻¹. Moreover, in experiment [3], the k cat/Km came out at 118000 M⁻¹ s⁻¹.

As for `CC1=C(N2CC2)C(=O)c2nc3n(c2C1=O)CC[C@@H]3NC(=O)N(C)C`, in experiment [1], the k cat is 3.96 s⁻¹. In addition, in experiment [2], the k cat/Km came to 940000 M⁻¹ s⁻¹.

For the compound `CC1=C(N2CC2)C(=O)c2nc3n(c2C1=O)CC[C@H]3NC(=O)N(C)C`, the k cat in experiment [1] is 9.56 s⁻¹. The k cat/Km in experiment [2] worked out at 2.13e+06 M⁻¹ s⁻¹.

Turning to `CC(=O)N[C@@H]1CCn2c1nc1c2C(=O)C(C)=C(N2CC2)C1=O`, the k cat in experiment [1] was 1.47 s⁻¹. Moreover, the k cat/Km in experiment [3] was 920000 M⁻¹ s⁻¹.

For `CC1=C(N2CC2)C(=O)c2nc3n(c2C1=O)CC[C@@H]3NC(N)=O`, in experiment [1], the k cat is 2.4 s⁻¹. In experiment [3], the k cat/Km turned out to be 1.2e+06 M⁻¹ s⁻¹.

For the compound `CC1=C(N2CC2)C(=O)c2nc3n(c2C1=O)CC[C@H]3N`, in experiment [1], the k cat was 3.26 s⁻¹. Further, the k cat/Km in experiment [2] amounted to 640000 M⁻¹ s⁻¹.

On to `CC1=C(N2CC2)C(=O)c2nc3n(c2C1=O)CC[C@@H]3N`, for which the k cat in experiment [1] was 2.64 s⁻¹. The k cat/Km in experiment [2] was 1.39e+06 M⁻¹ s⁻¹.

In the case of `CC(=O)NC1=C(C)C(=O)c2c(nc3n2CC[C@H]3OC(C)=O)C1=O`, the k cat in experiment [1] was 3.81 s⁻¹. The k cat/Km in experiment [2] amounted to 154000 M⁻¹ s⁻¹.

For `O=C1c2nc3n(c2C(=O)c2c1nc1n2CCCC1)CCCC3`, the k cat in experiment [1] was 3.74 s⁻¹. Besides, in experiment [2], the k cat/Km amounted to 1.45e+06 M⁻¹ s⁻¹.

As for `COCC(=O)O[C@@H]1CCn2c1nc1c2C(=O)C(C)=C(NC(C)=O)C1=O`, the k cat in experiment [1] was 4.84 s⁻¹. The k cat/Km in experiment [3] came out at 40000 M⁻¹ s⁻¹.

`CC1=C(N2CC2)C(=O)c2nc3n(c2C1=O)CC[C@H]3NC(N)=O`: the k cat in experiment [1] is 2.7 s⁻¹. Also, the k cat/Km in experiment [2] turned out to be 890000 M⁻¹ s⁻¹.

`CC(=O)N[C@H]1CCn2c1nc1c2C(=O)C(C)=C(N2CC2)C1=O`: the k cat in experiment [1] is 1.87 s⁻¹. In experiment [2], the k cat/Km was 520000 M⁻¹ s⁻¹.

For `CC(=O)NC1=C(C)C(=O)c2c(nc3n2CC[C@@H]3OC(C)=O)C1=O`, the k cat in experiment [1] is 3.85 s⁻¹. The k cat/Km in experiment [2] came out at 472000 M⁻¹ s⁻¹.

With `CC1=C(N2CC2)C(=O)c2nc3n(c2C1=O)CCC[C@H]3N`, the k cat in experiment [1] was 4.92 s⁻¹. Further, the k cat/Km in experiment [2] was 106000 M⁻¹ s⁻¹.

For the compound `CC1=C(N2CC2)C(=O)c2nc3n(c2C1=O)CCC[C@@H]3N`, in experiment [1], the k cat was 2.97 s⁻¹. For the same compound, in experiment [3], the k cat/Km worked out at 188000 M⁻¹ s⁻¹.
